ChEMBL document CHEMBL3352511, “Pyrrole-3-carboxamides as potent and selective JAK2 inhibitors” (Bioorg Med Chem, 2014)
Activity calls are given as the source filed them. The rule behind the calls is not given here.

Key:
[1] = target: T1, Serine/threonine-protein kinase TAO1 (Homo sapiens) (UniProt Q7L7X3); assay: Inhibition of human TAOK1 at 0.1 uM
T1 sequence (whole entry): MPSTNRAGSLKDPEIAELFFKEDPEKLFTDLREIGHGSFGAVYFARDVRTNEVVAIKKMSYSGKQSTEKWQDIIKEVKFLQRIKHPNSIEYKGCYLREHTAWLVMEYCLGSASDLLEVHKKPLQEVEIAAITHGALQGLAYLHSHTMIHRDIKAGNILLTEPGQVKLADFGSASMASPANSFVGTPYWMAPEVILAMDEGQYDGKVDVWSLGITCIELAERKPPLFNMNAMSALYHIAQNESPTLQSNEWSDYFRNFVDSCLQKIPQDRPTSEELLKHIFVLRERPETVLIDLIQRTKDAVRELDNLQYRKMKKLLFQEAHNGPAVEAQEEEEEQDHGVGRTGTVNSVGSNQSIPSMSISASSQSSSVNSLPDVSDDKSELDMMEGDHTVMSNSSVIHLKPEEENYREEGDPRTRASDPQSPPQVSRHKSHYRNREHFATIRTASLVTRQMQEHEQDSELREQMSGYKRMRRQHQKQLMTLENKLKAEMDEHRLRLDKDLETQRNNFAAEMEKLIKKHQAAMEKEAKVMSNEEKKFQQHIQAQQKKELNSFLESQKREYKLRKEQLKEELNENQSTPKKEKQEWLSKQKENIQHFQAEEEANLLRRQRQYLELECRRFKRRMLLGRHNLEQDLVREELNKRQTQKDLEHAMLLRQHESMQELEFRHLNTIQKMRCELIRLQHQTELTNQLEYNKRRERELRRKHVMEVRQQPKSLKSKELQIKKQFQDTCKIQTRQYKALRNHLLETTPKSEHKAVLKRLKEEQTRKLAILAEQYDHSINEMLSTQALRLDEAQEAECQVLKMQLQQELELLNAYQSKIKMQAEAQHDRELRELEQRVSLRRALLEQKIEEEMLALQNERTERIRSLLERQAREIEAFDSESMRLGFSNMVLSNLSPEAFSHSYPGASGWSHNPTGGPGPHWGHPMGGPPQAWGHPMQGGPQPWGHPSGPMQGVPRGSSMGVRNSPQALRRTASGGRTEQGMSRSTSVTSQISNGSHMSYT
In short: (§1)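 KINOMEscan active-site-directed competition binding panel of 442 human kinases, compound tested at 0.1 µM. Primary screen results expressed as % Ctrl, where lower values mean stronger binding.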

A2780 = assay: Antiproliferative activity against human A2780 cells after 72 hrs by Cell Titer-Glo assay; type: functional, cell-based; settings: A2780, 72 h
[2] = target: Dual specificity protein kinase CLK1 (Homo sapiens) (UniProt P49759); assay: Inhibition of human CLK1 at 0.1 uM; in short: as §1
Dual specificity protein kinase CLK1 (Homo sapiens), sequence (P49759 whole entry, looked up): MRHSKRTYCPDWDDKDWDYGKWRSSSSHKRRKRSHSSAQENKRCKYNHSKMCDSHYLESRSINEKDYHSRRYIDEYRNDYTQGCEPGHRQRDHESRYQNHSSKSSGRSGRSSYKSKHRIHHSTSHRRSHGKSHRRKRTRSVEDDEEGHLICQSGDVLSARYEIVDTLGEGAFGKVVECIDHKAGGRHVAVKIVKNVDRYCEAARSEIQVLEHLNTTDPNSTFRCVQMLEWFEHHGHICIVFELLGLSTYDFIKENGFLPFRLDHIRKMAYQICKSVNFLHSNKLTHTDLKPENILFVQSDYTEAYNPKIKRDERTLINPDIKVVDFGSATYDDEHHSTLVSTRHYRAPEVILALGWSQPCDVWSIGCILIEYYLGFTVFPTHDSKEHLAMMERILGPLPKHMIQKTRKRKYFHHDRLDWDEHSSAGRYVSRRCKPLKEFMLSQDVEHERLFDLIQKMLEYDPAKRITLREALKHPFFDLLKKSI

SET-2 = assay: Effect on total STAT3 level in human SET2 cells at 0.08 to 10 uM after 2 hrs by SDS-PAGE analysis; type: functional, cell-based
In short: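 SET-2 cells were grown in RPMI 1640 with 10% FBS at 37 °C, 5% CO₂, and exposed to compound or DMSO for 2 h at 37 °C. Cells were washed in cold PBS and lysed in RIPA buffer. Equal lysate amounts went through SDS-PAGE and nitrocellulose transfer, then 5% milk/TBST blocking and overnight 4 °C probing for total STAT3/STAT5 and phospho-STAT, with ECL detection.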

[3] = AUC(infinity) in Balb nu/nu mouse at 10 mg/kg, iv; type: ADME, organism-based, Plasma; design: dose 10 mg/kg, route intravenous, time infinity; settings: Balb nu/nu, plasma
In short: (§2)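 Overnight-fasted male Nu/Nu mice, single intravenous dose in 10% Tween 80 in 5% dextrose, three mice. Saphenous vein blood taken at predose, 0.083, 0.5, 1, 6 and 24 h. Plasma obtained by centrifugation at 10,000g, 3 min, 4 °C, stored at -80 °C, then analysed by LC/MS/MS.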

[4] = Half life in Balb nu/nu mouse at 10 mg/kg, iv; type: ADME, organism-based; design: dose 10 mg/kg, route intravenous; settings: in vivo; in short: as §2
[5] = target: Dual specificity protein kinase CLK4 (Homo sapiens) (UniProt Q9HAZ1); assay: Inhibition of human CLK4 at 0.1 uM; in short: as §1
Dual specificity protein kinase CLK4 (Homo sapiens), sequence (Q9HAZ1 whole entry, looked up): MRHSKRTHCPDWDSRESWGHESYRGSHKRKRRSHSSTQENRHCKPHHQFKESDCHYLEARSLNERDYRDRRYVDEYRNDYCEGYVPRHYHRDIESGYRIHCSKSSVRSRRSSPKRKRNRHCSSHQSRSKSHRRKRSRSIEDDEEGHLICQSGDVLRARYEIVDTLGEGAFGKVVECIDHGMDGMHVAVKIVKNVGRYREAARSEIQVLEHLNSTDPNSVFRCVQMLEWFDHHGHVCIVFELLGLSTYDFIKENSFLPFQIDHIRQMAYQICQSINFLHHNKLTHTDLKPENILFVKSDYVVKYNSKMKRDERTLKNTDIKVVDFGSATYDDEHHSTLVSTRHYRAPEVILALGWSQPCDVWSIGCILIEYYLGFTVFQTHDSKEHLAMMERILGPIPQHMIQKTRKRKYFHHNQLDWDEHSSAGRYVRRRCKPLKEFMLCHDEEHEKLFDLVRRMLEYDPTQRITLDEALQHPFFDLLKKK

`NC(=O)c1cc(-c2ccnc(N)n2)[nH]c1-c1cc(C(F)(F)F)ccc1Cl` gave an inhibition [1] of 1%, an IC50 (A2780) of 1470 nM and an inhibition [2] of 1%. The Activity (SET-2) was “inactive”, the AUC(0-inf) [3] was 26.4 µM·h and the half-life [4] was 66 min. For the same compound, the inhibition [5] was 1%.
